{"source": "ChEMBL document CHEMBL4316612", "about": "“Synthesis of novel dihydrotriazine derivatives bearing 1,3-diaryl pyrazole moieties as potential antibacterial agents” (Bioorg Med Chem Lett, 2019)", "key": {"Staphylococcus aureus [1]": {"tested_on": "Staphylococcus aureus", "assay": "Antibacterial activity against Staphylococcus aureus RN4220 by serial dilution method", "format": "functional", "procedure,_shortened": "(§1)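 Broth microdilution MIC. Bacteria grown to mid-log phase in Mueller-Hinton broth, diluted 1000-fold, and inoculated at 10^5 CFU/mL. Compounds in DMSO (final ≤0.05%) were given as two-fold serial dilutions, final 64-0.25 µg/mL. Plates were incubated 24 h at 37 °C and growth read at 650 nm. MIC is the lowest concentration giving complete growth inhibition. Three independent experiments; oxacillin and norfloxacin served as positive controls.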"}, "Staphylococcus aureus [2]": {"tested_on": "Staphylococcus aureus", "assay": "Antibacterial activity against quinolone-resistant Staphylococcus aureus CCARM 3505 by serial dilution method", "format": "functional", "procedure,_shortened": "as §1"}, "Escherichia coli": {"tested_on": "Escherichia coli", "assay": "Antibacterial activity against Escherichia coli KCTC 1924 after 24 hrs by microtiter ELISA", "format": "functional", "conditions": "KCTC 1924, 24 h", "procedure,_shortened": "(§2)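 Two-fold serial broth dilution in Mueller-Hinton broth, final 64-0.25 µg/mL; compounds in DMSO (final ≤0.05%). Mid-log cultures diluted 1000-fold, inoculum 10^5 CFU/mL; oxacillin and norfloxacin as positive controls. After 24 h at 37 °C, growth read at 650 nm on a microtiter ELISA reader; MIC = lowest level giving complete growth inhibition. Run three times.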"}, "L02": {"tested_on": "L02", "assay": "Cytotoxicity against human L02 cells assessed as inhibition of cell growth measured after 24 hrs by MTT assay", "format": "cell-based", "conditions": "L02, 24 h", "procedure,_shortened": "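L02 normal human liver cells seeded at 1.8 × 10^4 cells/well in DMEM with 10% FBS and antimycotic. Exposed 24 h at 37 °C, 5% CO2 to 200-1.625 µM, compounds in 10% DMSO. MTT (2.5 mg/mL) added for 4 h, formazan dissolved in DMSO, OD at 570 nm. Untreated cells as negative control; IC50 = 50% growth inhibition; triplicate.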"}, "Staphylococcus aureus [3]": {"tested_on": "Staphylococcus aureus", "assay": "Antibacterial activity against quinolone-resistant Staphylococcus aureus CCARM 3519 after 24 hrs by microtiter ELISA", "format": "functional", "conditions": "CCARM 3519, 24 h", "procedure,_shortened": "as §1"}, "Staphylococcus aureus [4]": {"tested_on": "Staphylococcus aureus", "assay": "Antibacterial activity against Staphylococcus aureus RN4220 after 24 hrs by microtiter ELISA", "format": "functional", "conditions": "RN4220, 24 h", "procedure,_shortened": "as §1"}, "Staphylococcus aureus [5]": {"tested_on": "Staphylococcus aureus", "assay": "Antibacterial activity against quinolone-resistant Staphylococcus aureus CCARM 3505 after 24 hrs by microtiter ELISA", "format": "functional", "conditions": "CCARM 3505, 24 h", "procedure,_shortened": "as §1"}, "[6]": {"target": "Dihydrofolate reductase (Homo sapiens) (UniProt P00374)", "sequence (P00374 whole entry, looked up)": "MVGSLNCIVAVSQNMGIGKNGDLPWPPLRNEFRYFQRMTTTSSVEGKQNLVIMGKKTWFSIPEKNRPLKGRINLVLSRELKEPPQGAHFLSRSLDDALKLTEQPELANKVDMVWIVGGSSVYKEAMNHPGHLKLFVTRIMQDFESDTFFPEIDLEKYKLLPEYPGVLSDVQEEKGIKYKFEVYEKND", "assay": "Inhibition of human DHFR at 10 umol/L measured after 1.5 hrs by ELISA relative to control"}, "Staphylococcus aureus [7]": {"tested_on": "Staphylococcus aureus", "assay": "Antibacterial activity against methicillin-resistant Staphylococcus aureus CCARM 3506 after 24 hrs by microtiter ELISA", "format": "functional", "conditions": "CCARM 3506, 24 h", "procedure,_shortened": "as §1"}, "Candida albicans": {"tested_on": "Candida albicans", "assay": "Antifungal activity against Candida albicans 7535 after 24 hrs by microtiter ELISA", "format": "functional", "conditions": "Candida albicans, 7535, 24 h", "procedure,_shortened": "as §2"}, "Staphylococcus aureus [8]": {"tested_on": "Staphylococcus aureus", "assay": "Antibacterial activity against methicillin-resistant Staphylococcus aureus CCARM 3167 after 24 hrs by microtiter ELISA", "format": "functional", "conditions": "CCARM 3167, 24 h", "procedure,_shortened": "as §1"}, "Streptococcus mutans": {"tested_on": "Streptococcus mutans", "assay": "Antibacterial activity against Streptococcus mutans 3289 after 24 hrs by microtiter ELISA", "format": "functional", "conditions": "Streptococcus mutans, 3289, 24 h", "procedure,_shortened": "as §2"}, "Staphylococcus aureus [9]": {"tested_on": "Staphylococcus aureus", "assay": "Antibacterial activity against Staphylococcus aureus by serial dilution method", "format": "functional", "procedure,_shortened": "as §2"}}}
{"molecule": "NC1=NC(c2ccc3cc(OCc4ccc(Cl)cc4Cl)ccc3c2)N=C(N2CCOCC2)N1", "note": "(stereo unspecified)", "values": [{"measurement": "MIC", "setting": "Staphylococcus aureus [1]", "value": 1, "unit": "µg/mL"}, {"measurement": "MIC", "setting": "Staphylococcus aureus [2]", "value": 1, "unit": "µg/mL"}]}
{"molecule": "NC1=NC(c2cn(-c3ccc([N+](=O)[O-])cc3)nc2-c2ccc(Cl)cc2Cl)N=C(NCCc2ccccc2)N1", "note": "(stereo unspecified)", "values": [{"measurement": "MIC", "setting": "Escherichia coli", "value": 1, "unit": "µg/mL"}, {"measurement": "IC50", "setting": "L02", "value": 50.5, "unit": "µM"}, {"measurement": "MIC", "setting": "Staphylococcus aureus [3]", "value": 1, "unit": "µg/mL"}, {"measurement": "MIC", "setting": "Staphylococcus aureus [4]", "value": 1, "unit": "µg/mL"}, {"measurement": "MIC", "setting": "Staphylococcus aureus [5]", "value": 1, "unit": "µg/mL"}, {"measurement": "inhibition", "setting": "[6]", "value": 92, "unit": "%"}, {"measurement": "MIC", "setting": "Staphylococcus aureus [7]", "value": 1, "unit": "µg/mL"}, {"measurement": "MIC", "setting": "Candida albicans", "value": 1, "unit": "µg/mL"}, {"measurement": "MIC", "setting": "Staphylococcus aureus [8]", "value": 1, "unit": "µg/mL"}, {"measurement": "MIC", "setting": "Streptococcus mutans", "value": 1, "unit": "µg/mL"}]}
{"molecule": "NC1=NC(c2cn(-c3ccc([N+](=O)[O-])cc3)nc2-c2ccc(Cl)cc2Cl)N=C(N2CCOCC2)N1", "note": "(stereo unspecified)", "values": [{"measurement": "MIC", "setting": "Escherichia coli", "value": 4, "unit": "µg/mL"}, {"measurement": "IC50", "setting": "L02", "value": "> 100", "unit": "µM"}, {"measurement": "MIC", "setting": "Staphylococcus aureus [3]", "value": 4, "unit": "µg/mL"}, {"measurement": "MIC", "setting": "Staphylococcus aureus [4]", "value": 2, "unit": "µg/mL"}, {"measurement": "MIC", "setting": "Staphylococcus aureus [5]", "value": 4, "unit": "µg/mL"}, {"measurement": "MIC", "setting": "Staphylococcus aureus [7]", "value": 2, "unit": "µg/mL"}, {"measurement": "MIC", "setting": "Candida albicans", "value": 4, "unit": "µg/mL"}, {"measurement": "MIC", "setting": "Staphylococcus aureus [8]", "value": 2, "unit": "µg/mL"}, {"measurement": "MIC", "setting": "Streptococcus mutans", "value": 8, "unit": "µg/mL"}]}
{"molecule": "CN(C)C1=NC(c2cn(-c3ccc([N+](=O)[O-])cc3)nc2-c2ccc(Cl)cc2Cl)N=C(N)N1", "note": "(stereo unspecified)", "values": [{"measurement": "MIC", "setting": "Escherichia coli", "value": 2, "unit": "µg/mL"}, {"measurement": "IC50", "setting": "L02", "value": "> 100", "unit": "µM"}, {"measurement": "MIC", "setting": "Staphylococcus aureus [3]", "value": 2, "unit": "µg/mL"}, {"measurement": "MIC", "setting": "Staphylococcus aureus [4]", "value": 2, "unit": "µg/mL"}, {"measurement": "MIC", "setting": "Staphylococcus aureus [5]", "value": 4, "unit": "µg/mL"}, {"measurement": "MIC", "setting": "Staphylococcus aureus [7]", "value": 2, "unit": "µg/mL"}, {"measurement": "MIC", "setting": "Candida albicans", "value": 4, "unit": "µg/mL"}, {"measurement": "MIC", "setting": "Staphylococcus aureus [8]", "value": 2, "unit": "µg/mL"}, {"measurement": "MIC", "setting": "Streptococcus mutans", "value": 4, "unit": "µg/mL"}]}
{"molecule": "O=C(O)CN1C(=O)/C(=C/c2cn(-c3ccc([N+](=O)[O-])cc3[N+](=O)[O-])nc2-c2ccc(Cl)cc2Cl)SC1=S", "values": [{"measurement": "MIC", "setting": "Staphylococcus aureus [9]", "value": 16, "unit": "µg/mL"}]}
